Each block holds one molecule with its values, some of them ahead of it.
Experiments:
Liver microsome [1] = test: Drug level in human liver microsomes treated with lapatinib at 50 uM by LC/MS/MS analysis; type: ADME
How it was run: (§1)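 Lapatinib 50 μM (added in DMSO) incubated 30 min at 37°C in 100 mM potassium phosphate pH 7.4 with HLM 1 mg/mL or recombinant CYP3A4+b5 / CYP3A5+b5 100 pmol/mL. Reaction started with NADPH 1 mM. Protein re-isolated by ultracentrifugation (100,000 x g, 4°C, 60 min), washed (KCl/EDTA), resuspended in phosphate buffer, ±2 mM ferricyanide 10 min 37°C, quenched with acetonitrile, then high-resolution LC/MS profiling.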

Cytochrome P450 3A4 [2] = target: T1, Cytochrome P450 3A4 (Homo sapiens, UniProt P08684); test: Activity of recombinant CYP3A4 (unknown origin) assessed as compound formation treated with lapatinib at 50 uM by LC/MS/MS analysis; type: ADME; details: recombinant enzyme; how it was run: as §1
T1 sequence (P08684 whole entry): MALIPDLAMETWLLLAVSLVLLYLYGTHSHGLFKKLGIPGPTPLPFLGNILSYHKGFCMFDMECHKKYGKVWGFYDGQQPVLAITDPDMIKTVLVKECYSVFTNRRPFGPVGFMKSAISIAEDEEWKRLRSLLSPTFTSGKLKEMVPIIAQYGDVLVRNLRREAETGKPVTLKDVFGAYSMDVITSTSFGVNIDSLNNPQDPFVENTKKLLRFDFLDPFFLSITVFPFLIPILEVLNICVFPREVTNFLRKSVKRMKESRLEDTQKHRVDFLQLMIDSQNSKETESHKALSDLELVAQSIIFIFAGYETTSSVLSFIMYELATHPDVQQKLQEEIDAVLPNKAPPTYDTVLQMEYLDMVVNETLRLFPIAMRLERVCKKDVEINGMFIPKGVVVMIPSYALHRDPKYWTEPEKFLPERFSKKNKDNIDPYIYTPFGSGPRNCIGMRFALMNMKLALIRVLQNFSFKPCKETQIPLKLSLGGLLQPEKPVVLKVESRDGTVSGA

[3] = Retention time of the compound by LC/MS/MS analysis relative to lapatinib; type: physicochemical
How it was run: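 Phenyl UPLC column (1.7 μm, 2.1 x 100 mm), 0.1% formic acid in water/acetonitrile, 0.4 mL/min. Gradient: 10% organic for 1 min, to 90% over 13 min, held 0.5 min. Detection by accurate-mass MS. Retention times expressed relative to lapatinib.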

Cytochrome P450 3A5 [4] = target: T2, Cytochrome P450 3A5 (Homo sapiens, UniProt P20815); test: Activity of recombinant CYP3A5 (unknown origin) assessed as compound formation treated with lapatinib at 50 uM by LC/MS/MS analysis; type: ADME; details: recombinant enzyme; how it was run: as §1
T2 sequence (P20815 whole entry): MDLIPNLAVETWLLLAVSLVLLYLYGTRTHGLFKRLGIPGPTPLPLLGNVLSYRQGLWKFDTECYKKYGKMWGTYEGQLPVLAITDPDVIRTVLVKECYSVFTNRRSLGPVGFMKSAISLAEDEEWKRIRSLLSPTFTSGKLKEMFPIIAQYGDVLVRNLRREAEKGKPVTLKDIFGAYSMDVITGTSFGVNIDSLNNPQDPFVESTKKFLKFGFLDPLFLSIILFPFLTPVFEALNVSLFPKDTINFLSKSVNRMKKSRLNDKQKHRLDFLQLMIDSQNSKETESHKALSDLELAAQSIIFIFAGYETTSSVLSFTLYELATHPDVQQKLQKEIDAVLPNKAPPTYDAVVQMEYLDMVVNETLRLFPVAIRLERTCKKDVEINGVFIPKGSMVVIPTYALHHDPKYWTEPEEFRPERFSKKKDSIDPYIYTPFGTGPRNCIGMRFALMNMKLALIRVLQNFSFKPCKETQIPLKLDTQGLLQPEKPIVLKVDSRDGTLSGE

Liver microsome [5] = test: Drug metabolism in human liver microsomes assessed as N-(3-chloro-4-(3-fluorobenzyloxy)phenyl)-6-(5-((hydroxy(2 (methylsulfonyl)ethyl)amino)methyl)furan-2-yl)quinazolin-4-amine formation at 50 uM for 30 mins by LC/MS/MS analysis; type: ADME; details: 0.5 h; how it was run: as §1
Liver microsome [6] = test: Drug metabolism in human liver microsomes assessed as 5-(4-(3-chloro-4-(3-fluorobenzyloxy)phenylamino)quinazolin-6-yl)furan-2-carbaldehyde oxime formation at 50 uM for 30 mins by LC/MS/MS analysis; type: ADME; details: 0.5 h; how it was run: as §1
Liver microsome [7] = test: Drug metabolism in human liver microsomes assessed as N-((5-(4-(3-chloro-Drug metabolism in human liver microsomes assessed as 5-(4-(3-chloro-4-(3-fluorobenzyloxy)phenylamino)quinazolin-6-yl)furan-2-carbaldehyde formation at 50 uM for 30 mins by LC/MS/MS analysis; type: ADME; details: 0.5 h; how it was run: as §1
Cytochrome P450 3A4 [8] = target: T1, Cytochrome P450 3A4; test: Activity of recombinant CYP3A4 (unknown origin) assessed as 2-chloro-4-(6-(5-((2-(methylsulfonyl)ethylamino)methyl)furan-2-yl)quinazolin-4-ylamino)phenol formation at 50 uM for 30 mins by LC/MS/MS analysis; type: ADME; details: recombinant enzyme, 0.5 h; how it was run: as §1
Cytochrome P450 3A4 [9] = target: T1, Cytochrome P450 3A4; test: Activity of recombinant CYP3A4 (unknown origin) assessed as N-((5-(4-(3-chloro-4-(3-fluorobenzyloxy)phenylamino)quinazolin-6-yl)furan-2-yl)methylene)-2-(methylsulfonyl)ethanamine oxide formation at 50 uM for 30 mins by LC/MS/MS analysis; type: ADME; details: recombinant enzyme, 0.5 h; how it was run: as §1
Cytochrome P450 3A4 [10] = target: T1, Cytochrome P450 3A4; test: Activity of recombinant CYP3A4 (unknown origin) assessed as (5-(4-(3-chloro-4-(3-fluorobenzyloxy)phenylamino)quinazolin-6-yl)furan-2-yl)methanol formation at 50 uM for 30 mins by LC/MS/MS analysis; type: ADME; details: recombinant enzyme, 0.5 h; how it was run: as §1
Cytochrome P450 3A4 [11] = target: T1, Cytochrome P450 3A4; test: Activity of recombinant CYP3A4 (unknown origin) assessed as N-(3-chloro-4-(3-fluorobenzyloxy)phenyl)-6-(5-((hydroxy(2 (methylsulfonyl)ethyl)amino)methyl)furan-2-yl)quinazolin-4-amine formation at 50 uM for 30 mins by LC/MS/MS analysis; type: ADME; details: recombinant enzyme, 0.5 h; how it was run: as §1
Cytochrome P450 3A4 [12] = target: T1, Cytochrome P450 3A4; test: Activity of recombinant CYP3A4 (unknown origin) assessed as 5-(4-(3-chloro-4-(3-fluorobenzyloxy)phenylamino)quinazolin-6-yl)furan-2-carbaldehyde oxime formation at 50 uM for 30 mins by LC/MS/MS analysis; type: ADME; details: recombinant enzyme, 0.5 h; how it was run: as §1
Cytochrome P450 3A4 [13] = target: T1, Cytochrome P450 3A4; test: Activity of recombinant CYP3A4 (unknown origin) assessed as 5-(4-(3-chloro-4-(3-fluorobenzyloxy)phenylamino)quinazolin-6-yl)furan-2-carbaldehyde formation at 50 uM for 30 mins by LC/MS/MS analysis; type: ADME; details: recombinant enzyme, 0.5 h; how it was run: as §1
Cytochrome P450 3A5 [14] = target: T2, Cytochrome P450 3A5; test: Activity of recombinant CYP3A5 (unknown origin) assessed as 2-chloro-4-(6-(5-((2-(methylsulfonyl)ethylamino)methyl)furan-2-yl)quinazolin-4-ylamino)phenol formation at 50 uM for 30 mins by LC/MS/MS analysis; type: ADME; details: recombinant enzyme, 0.5 h; how it was run: as §1
Cytochrome P450 3A5 [15] = target: T2, Cytochrome P450 3A5; test: Activity of recombinant CYP3A5 (unknown origin) assessed as 2-chloro-4-(6-(5-(hydroxy(2-(methylsulfonyl)ethylamino)methyl)furan-2-yl)quinazolin-4-ylamino)phenol formation at 50 uM for 30 mins by LC/MS/MS analysis; type: ADME; details: recombinant enzyme, 0.5 h; how it was run: as §1
Cytochrome P450 3A5 [16] = target: T2, Cytochrome P450 3A5; test: Activity of recombinant CYP3A5 (unknown origin) assessed as 6-(5-(aminomethyl)furan-2-yl)-N-(3-chloro-4-(3-fluorobenzyloxy)phenyl)quinazolin-4-amine formation at 50 uM for 30 mins by LC/MS/MS analysis; type: ADME; details: recombinant enzyme, 0.5 h; how it was run: as §1
Cytochrome P450 3A5 [17] = target: T2, Cytochrome P450 3A5; test: Activity of recombinant CYP3A5 (unknown origin) assessed as N-((5-(4-(3-chloro-4-(3-fluorobenzyloxy)phenylamino)quinazolin-6-yl)furan-2-yl)methylene)-2-(methylsulfonyl)ethanamine oxide formation at 50 uM for 30 mins by LC/MS/MS analysis; type: ADME; details: recombinant enzyme, 0.5 h; how it was run: as §1
Cytochrome P450 3A5 [18] = target: T2, Cytochrome P450 3A5; test: Activity of recombinant CYP3A5 (unknown origin) assessed as (5-(4-(3-chloro-4-(3-fluorobenzyloxy)phenylamino)quinazolin-6-yl)furan-2-yl)methanol formation at 50 uM for 30 mins by LC/MS/MS analysis; type: ADME; details: recombinant enzyme, 0.5 h; how it was run: as §1
Cytochrome P450 3A5 [19] = target: T2, Cytochrome P450 3A5; test: Activity of recombinant CYP3A5 (unknown origin) assessed as N-(3-chloro-4-(3-fluorobenzyloxy)phenyl)-6-(5-((hydroxy(2 (methylsulfonyl)ethyl)amino)methyl)furan-2-yl)quinazolin-4-amine formation at 50 uM for 30 mins by LC/MS/MS analysis; type: ADME; details: recombinant enzyme, 0.5 h; how it was run: as §1
Cytochrome P450 3A5 [20] = target: T2, Cytochrome P450 3A5; test: Activity of recombinant CYP3A5 (unknown origin) assessed as 5-(4-(3-chloro-4-(3-fluorobenzyloxy)phenylamino)quinazolin-6-yl)furan-2-carbaldehyde oxime formation at 50 uM for 30 mins by LC/MS/MS analysis; type: ADME; details: recombinant enzyme, 0.5 h; how it was run: as §1
Cytochrome P450 3A5 [21] = target: T2, Cytochrome P450 3A5; test: Activity of recombinant CYP3A5 (unknown origin) assessed as 5-(4-(3-chloro-4-(3-fluorobenzyloxy)phenylamino)quinazolin-6-yl)furan-2-carbaldehyde formation at 50 uM for 30 mins by LC/MS/MS analysis; type: ADME; details: recombinant enzyme, 0.5 h; how it was run: as §1
Cytochrome P450 3A4 [22] = target: T1, Cytochrome P450 3A4; test: Activity of recombinant CYP3A4 (unknown origin) assessed as 6-(5-(aminomethyl)furan-2-yl)-N-(3-chloro-4-(3-fluorobenzyloxy)phenyl)quinazolin-4-amine formation at 50 uM for 30 mins by LC/MS/MS analysis; type: ADME; details: recombinant enzyme, 0.5 h; how it was run: as §1
Cytochrome P450 3A4 [23] = target: T1, Cytochrome P450 3A4; test: Activity of recombinant CYP3A4 (unknown origin) assessed as 2-chloro-4-(6-(5-(hydroxy(2-(methylsulfonyl)ethylamino)methyl)furan-2-yl)quinazolin-4-ylamino)phenol formation at 50 uM for 30 mins by LC/MS/MS analysis; type: ADME; details: recombinant enzyme, 0.5 h; how it was run: as §1
Liver microsome [24] = test: Drug metabolism in human liver microsomes assessed as 2-chloro-4-(6-(5-((2-(methylsulfonyl)ethylamino)methyl)furan-2-yl)quinazolin-4-ylamino)phenol formation at 50 uM for 30 mins by LC/MS/MS analysis; type: ADME; details: 0.5 h; how it was run: as §1
Liver microsome [25] = test: Drug metabolism in human liver microsomes assessed as 2-chloro-4-(6-(5-(hydroxy(2-(methylsulfonyl)ethylamino)methyl)furan-2-yl)quinazolin-4-ylamino)phenol formation at 50 uM for 30 mins by LC/MS/MS analysis; type: ADME; details: 0.5 h; how it was run: as §1
Liver microsome [26] = test: Drug metabolism in human liver microsomes assessed as 6-(5-(aminomethyl)furan-2-yl)-N-(3-chloro-4-(3-fluorobenzyloxy)phenyl)quinazolin-4-amine formation at 50 uM for 30 mins by LC/MS/MS analysis; type: ADME; details: 0.5 h; how it was run: as §1
Liver microsome [27] = test: Drug metabolism in human liver microsomes assessed as N-((5-(4-(3-chloro-4-(3-fluorobenzyloxy)phenylamino)quinazolin-6-yl)furan-2-yl)methylene)-2-(methylsulfonyl)ethanamine oxide formation at 50 uM for 30 mins by LC/MS/MS analysis; type: ADME; details: 0.5 h; how it was run: as §1
Liver microsome [28] = test: Drug metabolism in human liver microsomes assessed as (5-(4-(3-chloro-4-(3-fluorobenzyloxy)phenylamino)quinazolin-6-yl)furan-2-yl)methanol formation at 50 uM for 30 mins by LC/MS/MS analysis; type: ADME; details: 0.5 h; how it was run: as §1
CYP3A4 [29] = target: T3, CYP3A4 (Homo sapiens, UniProt P08684); test: Inhibition of CYP3A4-mediated midazolam 1-hydroxylation in human liver microsomes at 50 uM; type: ADME; details: probe midazolam (1-hydroxylation)
T3 sequence (P08684 whole entry): as the sequence (P08684 whole entry) above
How it was run: (§2)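 30 min preincubation with 50 μM test compound (DMSO) and 1 mM NADPH at 37°C in 100 mM potassium phosphate, pH 7.4. Enzyme source was HLM at 1 mg/mL or recombinant CYP3A4 + b5 at 100 pmol/mL. Residual activity assayed with midazolam (30 μM; 5 min; 37°C) at 0.05 mg/mL. 1'-hydroxymidazolam quantified by LC/MS/MS and normalised to solvent controls.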

CYP3A4 [30] = target: T3, CYP3A4; test: Inhibition of recombinant CYP3A4 (unknown origin)-mediated midazolam 1-hydroxylation at 50 uM; type: ADME; details: recombinant CYP3A4, probe midazolam (1-hydroxylation); how it was run: as §2
CYP3A5 = CYP3A5 (Homo sapiens, UniProt P20815); test: Inhibition of recombinant CYP3A5 (unknown origin)-mediated midazolam 1-hydroxylation at 50 uM; type: ADME; details: recombinant CYP3A5, probe midazolam (1-hydroxylation)
Chain of CYP3A5 (P20815 whole entry): as the sequence (P20815 whole entry) above
How it was run: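 Recombinant CYP3A5+b5 (100 pmol/mL) preincubated 30 min at 37°C, pH 7.4, with lapatinib 50 μM and 1 mM NADPH. Solvent controls run alongside. Residual activity measured as midazolam (30 μM, 5 min, 37°C) 1'-hydroxylation by LC/MS/MS at 0.05 mg/mL. Measured directly and after ultracentrifugation (100,000 x g, 60 min) with or without 2 mM ferricyanide (10 min). Normalized to solvent control.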

Cytochrome P450 3A5 [31] = target: T2, Cytochrome P450 3A5; test: Inhibition of recombinant CYP3A5 (unknown origin)-mediated midazolam 1-hydroxylation at 50 uM in presence of 2 mM ferricyanide; type: ADME; details: recombinant enzyme
How it was run: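 Recombinant CYP3A5 + b5 (100 pmol/mL) preincubated 30 min at 37°C with test compound (50 μM) in 100 mM potassium phosphate pH 7.4, started with 1 mM NADPH. Then potassium ferricyanide (2 mM final) for 10 min at 37°C, ultracentrifugation, pellet washed. Residual midazolam (30 μM, 5 min, 37°C) 1'-hydroxylation measured by LC/MS/MS, normalized to solvent controls.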

Drug metabolism (Liver microsome [1]): metabolite_detected | Drug metabolism (Cytochrome P450 3A4 [2]): metabolite_detected | Ratio [3]: 0.78 | Drug metabolism (Cytochrome P450 3A5 [4]): metabolite_detected
Compound: CS(=O)(=O)CCNC(O)c1ccc(-c2ccc3ncnc(Nc4ccc(O)c(Cl)c4)c3c2)o1 (stereo unspecified)

Drug metabolism (Liver microsome [1]): metabolite_detected | Drug metabolism (Cytochrome P450 3A4 [2]): metabolite_detected | Ratio [3]: 1.13 | Drug metabolism (Cytochrome P450 3A5 [4]): metabolite_detected
Compound: OCc1ccc(-c2ccc3ncnc(Nc4ccc(OCc5cccc(F)c5)c(Cl)c4)c3c2)o1

Compound: CS(=O)(=O)CCNCc1ccc(-c2ccc3ncnc(Nc4ccc(OCc5cccc(F)c5)c(Cl)c4)c3c2)o1 [LAPATINIB]
Drug metabolism (Liver microsome [5]): metabolite_detected | Drug metabolism (Liver microsome [6]): metabolite_detected | Drug metabolism (Liver microsome [7]): metabolite_detected | Drug metabolism (Cytochrome P450 3A4 [8]): metabolite_detected | Drug metabolism (Cytochrome P450 3A4 [9]): metabolite_detected | Drug metabolism (Cytochrome P450 3A4 [10]): metabolite_detected | Drug metabolism (Cytochrome P450 3A4 [11]): metabolite_detected | Drug metabolism (Cytochrome P450 3A4 [12]): metabolite_detected | Drug metabolism (Cytochrome P450 3A4 [13]): metabolite_detected | Drug metabolism (Cytochrome P450 3A5 [14]): metabolite_detected | Drug metabolism (Cytochrome P450 3A5 [15]): metabolite_detected | Drug metabolism (Cytochrome P450 3A5 [16]): metabolite_detected | Drug metabolism (Cytochrome P450 3A5 [17]): metabolite_detected | Drug metabolism (Cytochrome P450 3A5 [18]): metabolite_detected | Drug metabolism (Cytochrome P450 3A5 [19]): metabolite_detected | Drug metabolism (Cytochrome P450 3A5 [20]): metabolite_detected | Drug metabolism (Cytochrome P450 3A5 [21]): metabolite_detected | Drug metabolism (Cytochrome P450 3A4 [22]): metabolite_detected | Drug metabolism (Cytochrome P450 3A4 [23]): metabolite_detected | Drug metabolism (Liver microsome [24]): metabolite_detected | Drug metabolism (Liver microsome [25]): metabolite_detected | Drug metabolism (Liver microsome [26]): metabolite_detected | Drug metabolism (Liver microsome [27]): metabolite_detected | Drug metabolism (Liver microsome [28]): metabolite_detected | inhibition at 50 µM (CYP3A4 [29]): 45% | inhibition at 50 µM (CYP3A4 [30]): 45% | inhibition at 50 µM (CYP3A5): < 15% | inhibition (INH) (Cytochrome P450 3A5 [31]): Active
